From ChEMBL document CHEMBL2311473, “Characterization of antimicrobial, cytotoxic, and antiendotoxin properties of short peptides with different hydrophobic amino acids at "a" and "d" positions of a heptad repeat sequence” (J Med Chem, 2013)
Converted amounts (≈) assume the structure as drawn. The source made the active and inactive calls. The rule behind the calls is not given here.

How the values were obtained:
Lipopolysaccharide (LPS) [1] = assay: Binding affinity to LPS assessed as inhibition of LPS-induced LAL enzyme activation at 18 uM after 30 mins by spectrophotometric analysis
Procedure, shortened: (§1)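 Chromogenic limulus amoebocyte lysate endotoxin kit. Peptide binding to LPS estimated from inhibition of LPS-induced LAL enzyme activation, i.e. reduced substrate colour, and reported as percentage LPS binding.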

Lipopolysaccharide (LPS) [2] = assay: Binding affinity to LPS assessed as inhibition of LPS-induced LAL enzyme activation at 9 uM after 30 mins by spectrophotometric analysis; procedure, shortened: as §1
Lipopolysaccharide (LPS) [3] = assay: Binding affinity to LPS assessed as inhibition of LPS-induced LAL enzyme activation at 4.5 uM after 30 mins by spectrophotometric analysis; procedure, shortened: as §1
Lipopolysaccharide (LPS) [4] = assay: Binding affinity to FITC-tagged LPS assessed as induction of disintegration up to 40 uM by […]; details: in the assay text read “fluorescence dequenching” for “circular dichroism”
Procedure, shortened: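 FITC-LPS (0.5 μg/mL) titrated with increasing peptide concentrations. Disaggregation read as dequenching, i.e. rise in FITC fluorescence, monitored after each addition until emission reached equilibrium.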

Lipopolysaccharide (LPS) [5] = assay: Binding affinity to LPS assessed as increase in helical structure at 36 uM by circular dichroism analysis
Procedure, shortened: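 CD spectra of peptides (36 μM) recorded alone and with LPS at 3.8 and 6.25 μM.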

RAW264.7 [6] = assay: Antiinflammatory activity in mouse RAW264.7 cells assessed as inhibition of LPS-induced IL6 secretion at 1.5 to 4.5 uM after 12 hrs by ELISA; type: functional, cell-based
Procedure, shortened: (§2)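 RAW 264.7 cells treated with LPS alone or LPS plus peptide. TNF-α and IL-6 measured by ELISA in culture supernatant and expressed as percentage inhibition of LPS-induced secretion. Mean of three independent experiments, SD shown.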

RAW264.7 [7] = assay: Antiinflammatory activity in mouse RAW264.7 cells assessed as downregulation of LPS-induced iNOS2 expression at 4.5 uM after 24 hrs by Western blotting analysis; type: functional, cell-based
Procedure, shortened: (§3)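 RAW 264.7 cells (~2 × 10^5) stimulated with LPS 1 μg/mL plus peptide 4.5 μM for 24 h. Cells washed in ice-cold PBS and lysed in Laemmli buffer. SDS-PAGE (8% gel iNOS-2, 12% TNF-α), nitrocellulose transfer, alkaline phosphatase secondary with NBT/BCIP. Band densities normalized to β-actin. LPS-only and untreated cells served as controls.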

RAW264.7 [8] = assay: Antiinflammatory activity in mouse RAW264.7 cells assessed as downregulation of LPS-induced TNFalpha expression at 4.5 uM after 24 hrs by Western blotting analysis; type: functional, cell-based; procedure, shortened: as §3
RAW264.7 [9] = assay: Antiinflammatory activity in mouse RAW264.7 cells assessed as inhibition of LPS-induced NO production at 6 uM by Griess method; type: functional; parameters: scale not given: the % may be the effect or the level left
Procedure, shortened: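 RAW 264.7 cells plated at 5 × 10^5/well and exposed to LPS (E. coli 0111:B4, 1 μg/mL) together with peptide at varying doses. Cells with and without LPS served as maximum and basal NO controls. Nitrite in the supernatant measured by Griess reagent at 548 nm against a sodium nitrite standard curve, and percent inhibition of NO calculated.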

[10] = Binding affinity to PE/PG lipid vesicles assessed as increase in helical structure at 36 uM by circular dichroism analysis; type: physicochemical
Procedure, shortened: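 Peptides (~36 μM) with ~500 μM PC/Chol (8:1 w/w) or PE/PG (7:3 w/w) vesicles. CD spectra 250–190 nm at ~30 °C in 0.2 cm cuvette; 4–6 scans averaged at 20 nm/min, 0.5 nm interval.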

[11] = Binding affinity to PE/PG lipid vesicles assessed as decrease in decrease in acrylamide-induced tryptophan fluorescence quenching at 1 uM; type: physicochemical
Procedure, shortened: (§4)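 Acrylamide quencher added in aliquots from 3.0 M stock to peptide with PC/Chol (8:1) or PE/PG (7:3) SUVs, peptide/lipid 1:100. Trp excited at 295 nm. Values corrected for dilution and vesicle-blank scatter, then fitted to Stern–Volmer F0/F = 1 + KSV[Q].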

[12] = Binding affinity to PC/Chol lipid vesicles assessed as decrease in acrylamide-induced tryptophan fluorescence quenching at 1 uM; type: physicochemical; procedure, shortened: as §4
[13] = Binding affinity to PC/Chol lipid vesicles assessed as induction of large blue shift at 1 uM by fluorescence assay; type: physicochemical
[14] = Binding affinity to PE/PG lipid vesicles assessed as induction of large blue shift at 1 uM by fluorescence assay; type: physicochemical
[15] = Induction of dissipation of diffusion potential in PC/Chol lipid vesicles by fluorescence assay; type: physicochemical
Procedure, shortened: (§5)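 SUVs of PC/Chol (8:1 w/w) or PE/PG (7:3 w/w) treated with peptide. Dissipation of diffusion potential taken as percentage fluorescence recovery ~5 min after peptide addition, with valinomycin used for reference levels. Plotted against peptide/lipid molar ratio.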

[16] = Induction of dissipation of diffusion potential in PE/PG lipid vesicles by fluorescence assay; type: physicochemical; procedure, shortened: as §5
Staphylococcus aureus [17] = assay: Bactericidal activity against Staphylococcus aureus ATCC 9144 assessed as induction of membrane depolarization at up to 7 uM by DiSC3(5) staining-based fluorescence assay; type: functional, organism-based
Procedure, shortened: (§6)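 Membrane potential dye diS-C3-5 preincubated 1 h with hRBC or S. aureus suspensions; I0 is steady-state fluorescence after this incubation. Peptide then added at varying concentrations. Depolarization expressed as percentage fluorescence recovery (Ft) versus peptide concentration.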

[18] = Cytotoxicity against human RBC assessed as induction of membrane depolarization at up to 16 uM by DiSC3(5) staining-based fluorescence assay; type: cell-based; details: erythrocyte; procedure, shortened: as §6
Escherichia coli [19] = assay: Bactericidal activity against Escherichia coli ATCC 10536 assessed as induction of membrane damage at 5 uM after 30 mins by propidium iodide staining-based flow cytometric analysis; type: functional, organism-based
Procedure, shortened: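 Mid-log E. coli incubated with peptide (~5.0 μM) 30 min at 37 °C with shaking. Cells washed twice in PBS, stained with propidium iodide 30 min at 4 °C, washed and resuspended. 10000 events per sample by flow cytometry, compared with peptide-free control.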

[20] = Cytotoxicity against human RBC assessed as induction of membrane damage at 25 uM after 5 mins by annexin V-FITC staining-based FACS flow cytometric analysis; type: cell-based; details: erythrocyte
Procedure, shortened: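 hRBCs (~3.0 × 10^7 cells/mL) treated with peptide (~25.0 μM) for 5 min at room temperature. Stained with FITC-annexin V and analysed by flow cytometry, 10000 events, compared with untreated control.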

Escherichia coli [21] = assay: Drug uptake in Escherichia coli ATCC 10536 assessed as membrane localization at 3 uM after 30 mins by confocal microscopic analysis; type: ADME, organism-based; details: in vivo, 0.5 h
Procedure, shortened: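 E. coli (~10^6 CFU/mL) in LB incubated with fluorescent-labeled peptide (~3.0 μM) for half an hour. Cells centrifuged, washed and imaged by confocal microscopy (DIC and fluorescence).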

Aspergillus fumigatus = assay: Antifungal activity against Aspergillus fumigatus after 72 hrs by NCCLS microbroth dilution method; type: functional
Procedure, shortened: (§7)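 Microbroth dilution in MOPS-buffered RPMI 1640 following NCCLS guidelines. Inoculum 1−5 × 10^3 cells/mL, peptide range 50−0.36 (mass/mL). Plates held in a moist chamber at 35 °C and A492 read after 48 h (Candida spp.), 72 h (A. fumigatus, S. schenckii, C. neoformans) or 96 h (T. mentagrophytes). MIC taken as 90% growth inhibition versus growth control.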

[22] = tested on: Trichophyton mentagrophytes; assay: Antifungal activity against Trichophyton mentagrophytes after 96 hrs by NCCLS microbroth dilution method; type: functional; procedure, shortened: as §7
Sporothrix schenckii = assay: Antifungal activity against Sporothrix schenckii after 72 hrs by NCCLS microbroth dilution method; type: functional; procedure, shortened: as §7
Candida parapsilosis = assay: Antifungal activity against Candida parapsilosis ATCC 22019 after 48 hrs by NCCLS microbroth dilution method; type: functional; details: Lodderomyces parapsilosis, ATCC 22019, 48 h; procedure, shortened: as §7
Cryptococcus neoformans = assay: Antifungal activity against Cryptococcus neoformans after 72 hrs by NCCLS microbroth dilution method; type: functional; procedure, shortened: as §7
Candida albicans = assay: Antifungal activity against Candida albicans after 48 hrs by NCCLS microbroth dilution method; type: functional; procedure, shortened: as §7
Klebsiella pneumoniae = assay: Antibacterial activity against Klebsiella pneumoniae ATCC 27736 after 18 hrs by broth dilution method; type: functional; details: ATCC 27736, 18 h
Procedure, shortened: (§8)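 Bacteria grown aerobically at 37 °C in Mueller-Hinton broth to mid-log phase (OD600), diluted to ~10^6 cfu/mL, then mixed 1:1 with 2-fold serial peptide dilutions in water. Incubation ~18 h at 37 °C before MIC read-out (μM).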

Pseudomonas aeruginosa = assay: Antibacterial activity against Pseudomonas aeruginosa ATCC BAA-427 after 18 hrs by broth dilution method; type: functional; details: ATCC BAA-427, 18 h; procedure, shortened: as §8
Staphylococcus aureus [23] = assay: Antibacterial activity against methicillin-resistant Staphylococcus aureus after 18 hrs by broth dilution method; type: functional; procedure, shortened: as §8
Escherichia coli [24] = assay: Antibacterial activity against Escherichia coli ATCC 10536 after 18 hrs by broth dilution method; type: functional; details: ATCC 10536, 18 h; procedure, shortened: as §8
Bacillus subtilis = assay: Antibacterial activity against Bacillus subtilis ATCC 6633 after 18 hrs by broth dilution method; type: functional; details: ATCC 6633, 18 h; procedure, shortened: as §8
[25] = tested on: Staphylococcus epidermidis; assay: Antibacterial activity against Staphylococcus epidermidis NRRL B-4268 after 18 hrs by broth dilution method; type: functional; details: NRRL B-4268, 18 h; procedure, shortened: as §8
Staphylococcus aureus [26] = assay: Antibacterial activity against Staphylococcus aureus ATCC 9144 after 18 hrs by broth dilution method; type: functional; details: ATCC 9144, 18 h; procedure, shortened: as §8
NIH3T3 = assay: Cytotoxicity against mouse 3T3 cells assessed as cell viability up to 25 uM by MTT assay; type: cell-based
Procedure, shortened: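 Murine 3T3 fibroblasts, grown in DMEM/IMDM with 10% FCS at 37 °C, 5% CO2, seeded at 10000 cells/well. Viability after peptide exposure measured by MTT (mitochondrial dehydrogenase) across a dose range.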

[27] = Cytotoxicity against human RBC assessed as hemolysis at 60 uM; type: cell-based, Erythrocyte; details: red blood cells (RBC), read-out: Activity
Procedure, shortened: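 hRBCs in PBS exposed to peptide. Hemoglobin release read as supernatant absorbance at 540 nm. Hemolysis % = (Asample − Ablank)/(Atriton − Ablank) × 100, with PBS blank and 0.2% Triton X-100 (final) as 100% reference.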

RAW264.7 [28] = assay: Antiinflammatory activity in mouse RAW264.7 cells assessed as inhibition of LPS-induced TNFalpha secretion at 1.5 to 4.5 uM after 12 hrs by ELISA; type: functional, cell-based; procedure, shortened: as §2
[29] = Drug uptake in human RBC assessed as membrane localization at 9 uM after 10 to 30 mins by confocal microscopic analysis; type: ADME; details: erythrocyte
Procedure, shortened: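 Fresh hRBCs (3% in PBS) incubated with NBD-labeled peptide (~9.0 μM) for 10–30 min at 37 °C. Washed, fixed in 2% paraformaldehyde 10 min, and imaged by confocal microscopy at constant photomultiplier setting.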

CC(C)[C@H](N)C(=O)O [VALINE]
inhibition (Lipopolysaccharide (LPS) [1]): 29% | inhibition (Lipopolysaccharide (LPS) [2]): 22% | inhibition (Lipopolysaccharide (LPS) [3]): 8% | Activity (Lipopolysaccharide (LPS) [4]): Active | Activity (Lipopolysaccharide (LPS) [5]): Active | inhibition (RAW264.7 [6]): Active | Activity (RAW264.7 [7]): Active | Activity (RAW264.7 [8]): Active | Activity (RAW264.7 [9]): 50% | Activity [10]: Active | Activity [11]: Active | Activity [12]: Not Active | Activity [13]: Not Active | Activity [14]: Active | Activity [15]: Active | Activity [16]: Active | Activity (Staphylococcus aureus [17]): Active | Activity [18]: Non-toxic | Activity (Escherichia coli [19]): Active | Activity [20]: Non-toxic | Drug uptake (Escherichia coli [21]): Active | MIC (Aspergillus fumigatus): 8.4 µM (≈ 0.984 µg/mL) | MIC [22]: 6 µM (≈ 0.703 µg/mL) | MIC (Sporothrix schenckii): 6 µM (≈ 0.703 µg/mL) | MIC (Candida parapsilosis): 1.5 µM (≈ 0.176 µg/mL) | MIC (Cryptococcus neoformans): 8.4 µM (≈ 0.984 µg/mL) | MIC (Candida albicans): 9.6 µM (≈ 1.12 µg/mL) | MIC (Klebsiella pneumoniae): 3.2 µM (≈ 0.375 µg/mL) | MIC (Pseudomonas aeruginosa): 3.2 µM (≈ 0.375 µg/mL) | MIC (Staphylococcus aureus [23]): 12.5 µM (≈ 1.46 µg/mL) | MIC (Escherichia coli [24]): 3 µM (≈ 0.351 µg/mL) | MIC (Bacillus subtilis): 6.8 µM (≈ 0.797 µg/mL) | MIC [25]: 6 µM (≈ 0.703 µg/mL) | MIC (Staphylococcus aureus [26]): 5.1 µM (≈ 0.597 µg/mL) | Activity (NIH3T3): Toxic | hemolysis at 60 µM [27]: 10% | inhibition (RAW264.7 [28]): Active | Drug uptake [29]: Active
